This is a sample that favours compounds with a hit; in the whole collection about 1.3% have one here.
RBBP9 inhibitor = human RBBP9 inhibitors, primary screen, biochemical, fluorescence polarization, FP-Rh probe, HTS; recombinant RBBP9; AID 1515, 2009; 220,000 compounds, 0.2% hits; inhibition, % at 7.94 µM;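 active means inhibition above the campaign mean of all tested compounds plus 3 SD, cut at about 14% in these data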
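Measured by: FP readout at 525/598 nm; material: recombinant human RBBP9; also added: Serine-hydrolase probe FP-Rh, 375 nM pre-mixing; medium: Tris buffer pH 8.0, NaCl, Pluronic; replication: one well per compound; doses: one concentration, 7.94 µM nominal, 0.794% DMSO; timing: preincubation 30 min plus labeling 45 min at 25 °C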
LYPLA1 counter = LYPLA1 inhibitors, primary screen, counter-screen for PME1 inhibitor project, biochemical, fluorescence polarization, FP-Rh probe ABPP. inhibition, % at 5.9 µM. Acyl-protein thioesterase 1 (Homo sapiens), O75608. 320,000 compounds, 0.16% hits. recombinant LYPLA1. AID 2174, 2009;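 active means inhibition above the mean of all tested compounds plus 3 SD, set per campaign, cut at about 14% in these data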;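 further: inhibitors block serine hydrolase probe labeling of LYPLA1 so polarization falls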
LYPLA2 counter = LYPLA2 inhibitors, primary screen, counter-screen for PME1 inhibitor project, biochemical, fluorescence polarization, FP-Rh probe ABPP | AID 2177, 2009 | inhibition, % at 5.9 µM | 320,000 compounds, 0.38% hits | recombinant LYPLA2;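 active means inhibition above the screen-wide mean plus 3 SD, limit set per campaign, cut at about 26% in these data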
PME-1 inh = PME-1 inhibitors via competitive probe labeling, primary screen, biochemical, fluorescence polarization, FP-Rh probe, HTS; recombinant PME-1; 320,000 compounds, 0.53% hits; inhibition, % at 5.9 µM;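 active means inhibition above the campaign mean of all compounds plus 3 SD, cut at about 26% in these data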;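 further: competitive labeling of PME-1 active site by serine hydrolase directed probe; inhibitors block probe labeling so polarization falls and inhibition rises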
PAD4 FP inh = human PAD4 inhibitors, primary screen, biochemical, fluorescence polarization, 1536-well format; recombinant PAD4, RCA probe fluorescence polarization; inhibition, % at 6.36 µM; 330,000 compounds, 0.41% hits;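 active means percent inhibition above a cutoff equal to the mean of all tested compounds plus 3 SD, cut at about 15% in these data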
Target sequence (Q9UM07 whole entry, looked up): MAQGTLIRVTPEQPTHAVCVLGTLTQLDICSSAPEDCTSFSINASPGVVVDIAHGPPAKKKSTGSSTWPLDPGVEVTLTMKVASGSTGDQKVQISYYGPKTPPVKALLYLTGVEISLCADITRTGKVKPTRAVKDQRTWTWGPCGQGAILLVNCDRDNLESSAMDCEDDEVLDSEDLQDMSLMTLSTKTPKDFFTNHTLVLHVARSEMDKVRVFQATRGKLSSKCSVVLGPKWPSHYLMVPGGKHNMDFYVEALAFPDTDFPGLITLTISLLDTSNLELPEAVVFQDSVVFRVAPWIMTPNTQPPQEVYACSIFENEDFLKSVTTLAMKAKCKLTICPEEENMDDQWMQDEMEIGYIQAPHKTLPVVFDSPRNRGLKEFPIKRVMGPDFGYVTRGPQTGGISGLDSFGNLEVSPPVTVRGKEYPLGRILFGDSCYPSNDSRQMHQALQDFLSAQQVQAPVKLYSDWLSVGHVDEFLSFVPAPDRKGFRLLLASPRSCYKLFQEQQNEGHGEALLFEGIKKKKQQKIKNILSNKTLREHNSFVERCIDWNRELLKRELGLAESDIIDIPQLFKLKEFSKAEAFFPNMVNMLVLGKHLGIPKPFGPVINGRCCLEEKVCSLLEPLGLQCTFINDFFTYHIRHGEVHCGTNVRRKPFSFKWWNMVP
Fam108B counter = mouse Fam108B serine hydrolase inhibitors, primary screen, counter-screen for RBBP9 inhibitor project, biochemical, fluorescence polarization; AID 1947, 2009; inhibition, % at 9.51 µM; 300,000 compounds, 0.33% hits; recombinant Fam108B, FP-Rh probe fluorescence polarization;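 active means inhibition above the screen mean inhibition plus 3 SD, computed separately per campaign, cut at about 18% in these data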;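 further: inhibitors lower polarization as less probe binds the enzyme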
LYPLA2 conf = LYPLA2 inhibitors, retest, confirmation, counter-screen for PME1 inhibitor project, biochemical, fluorescence polarization, FP-Rh probe ABPP | 1,100 compounds, 72% hits | shares compounds with LYPLA2 counter | recombinant LYPLA2 | inhibition, % at 5.9 µM;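 active means mean inhibition across replicates above the hit cutoff set in the primary screen, cut at about 26% in these data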;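 further: blocked labeling of the enzyme by serine hydrolase FP-Rh probe lowers polarization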
LYPLA2 ABPP = LYPLA2 inhibitors in proteome, late-stage follow-up, gel-based competitive ABPP, fluorescence, assay provider; shares compounds with LYPLA2 counter; rhLYPLA2 in mouse brain proteome, gel ABPP FP-Rh; inhibition, % at 20 µM; 150 compounds, 30% hits; AID 652029, 2013;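 active means inhibition of LYPLA2 enzyme probe labeling above about 50%, limit read from the data; inactive means inhibition below that limit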;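 further: loss of FP-Rh probe labeling of the LYPLA2 gel band measured as band density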
Hits are given with their value; i = inactive; nt = not tested or not shown.

SMILES	RBBP9 inhibitor	LYPLA1 counter	LYPLA2 counter	PME-1 inh	PAD4 FP inh	Fam108B counter	LYPLA2 conf	others
O=C1c2ccc(Oc3ccc4c(c3)C(=O)N(CCCCO)C4=O)cc2C(=O)N1CCCCO	i	i	29	i	i	i	35
COc1ccc(-n2c(C)cc(C(=O)Cn3c(NCCO)nc4ccccc43)c2C)cc1	i	i	56	i	i	i	62	LYPLA2 ABPP=i
O=C(O)c1ccc(-c2nc(-c3ccccc3)c(-c3cccs3)[nH]2)cc1	i	i	i	i	i	i	nt
C=CCNC(=S)NCC=C	i	i	i	i	i	i	nt
COCCn1c(=O)[nH]c2cc(C(=O)NCCN3CCN(c4cccc(Cl)c4)CC3)ccc2c1=O	i	i	45	i	i	i	36
O=C1CC(c2ccc(O)cc2)Oc2cc(O)cc(O)c21 (stereo not drawn)	i	i	i	i	i	i	nt
CON=Cc1ccc(N2CCN(C(=O)c3ccc(Cl)cc3Cl)CC2)c([N+](=O)[O-])c1	nt	nt	nt	nt	nt	nt	nt	LYPLA2 ABPP=i
O=C(NCCNC(=O)c1cc(OCC(F)(F)F)ccc1OCC(F)(F)F)Nc1ccc(OC(F)(F)F)cc1	i	i	26	i	i	i	35
O=C(NN=C1CCN(Cc2ccccc2)CC1)c1ccccc1O	i	i	i	i	i	i	nt
O=C(c1ccc(Cn2c(=O)[nH]c3ccccc3c2=O)cc1)N1CCN(c2ccc(F)cc2)CC1	i	i	42	i	i	i	35
NC(=O)c1cc([N+](=O)[O-])ccc1NCc1cccc([N+](=O)[O-])c1	nt	i	29	i	i	i	29
COc1cccc2[nH]c(C(=O)NC(C)c3ccccc3)cc12 (stereo not drawn)	nt	i	i	i	i	i	nt
Cc1ccc(SCc2ccc(C(=O)NCc3ccncc3)cc2)cc1	i	i	i	i	i	i	nt
CCOC(=O)C1CCCN(S(=O)(=O)c2ccc3c(c2)CC(C)N3C(=O)C2CC2)C1 (stereo not drawn)	nt	i	i	i	i	i	nt
Fc1ccc(C2=Nn3c(Cc4ccccc4F)nnc3SC2)cc1	i	i	28	i	i	i	i
O=C(COC(=O)c1cc(Br)ccc1O)c1ccc(F)cc1	nt	nt	nt	nt	i	nt	nt
Cc1nn(-c2ccc(F)cc2)c2sc(C(=O)OC3CCOC3=O)cc12 (stereo not drawn)	i	i	35	i	i	i	28
COc1ccc(N2CCN(C(=O)c3ccc(Cn4c(=S)[nH]c5ccc(N6CCOCC6)cc5c4=O)cc3)CC2)cc1	i	i	75	i	i	i	72	LYPLA2 ABPP=i
CN(C)c1ccc(-c2noc(C3CCN(S(=O)(=O)c4ccc(C(=O)O)cc4)CC3)n2)cc1	i	i	30	i	i	i	29
O=[N+]([O-])c1ccc(C(O)CN2CCN(C/C=C/c3ccccc3)CC2)cc1 (stereo not drawn)	nt	i	62	i	i	i	54	LYPLA2 ABPP=i
COc1ccc(/C=N/N=C2/CC(C)(C)Cc3n[nH]c(=O)cc32)cc1	i	i	i	i	i	i	nt
Nc1nnc(SCC(=O)c2ccc([N+](=O)[O-])cc2)s1	i	i	29	i	i	i	i
O=C(CN1CCOCC1)Nc1ccc([N+](=O)[O-])cc1	nt	i	i	i	i	i	nt
O=C(NCC1CCCO1)c1cc2c([nH]c3ccccc32)c(-c2cccc(Cl)c2)n1 (stereo not drawn)	nt	i	i	i	i	i	nt
CC(=O)c1ccc(CCCCCCCCCC(=O)O)s1	i	i	59	i	i	i	57	LYPLA2 ABPP=i
SMILES	RBBP9 inhibitor	LYPLA1 counter	LYPLA2 counter	PME-1 inh	PAD4 FP inh	Fam108B counter	LYPLA2 conf	others
COc1cccc(/C=N/NC(=O)c2ccc(-c3ccccc3)cc2)c1O	i	i	i	i	i	i	nt
CC(C(=O)N(C)C1CCCCC1)N1CCC(C(N)=O)CC1 (stereo not drawn)	nt	i	i	i	i	i	nt
CCNc1nc2c(c(=O)n(C)c(=O)n2C)n1CCCc1ccccc1	nt	i	i	i	i	i	nt
O=C(CN1CCN(C/C=C/c2ccccc2)CC1)Nc1cc([N+](=O)[O-])ccc1Cl	i	22	31	i	i	i	29
COc1cc(/C=C2\SC(=O)N(CC(=O)Nc3cccc(C)c3)C2=O)ccc1OC(C)C(=O)O (stereo not drawn)	nt	i	74	i	i	i	74	LYPLA2 ABPP=80
COc1ccc(OCCOc2ccc(S(=O)(=O)N3CCCC3)cc2C(N)=O)cc1	nt	i	i	i	i	nt	nt
Cn1c(=O)c2c(nc(CN3CCN(C(=O)c4ccco4)CC3)n2Cc2ccc(Cl)cc2)n(C)c1=O	i	i	i	i	i	i	nt
COc1ccc(/C=C2\SC(=O)N(CC(=O)Nc3cccc(C)c3)C2=O)cc1O	nt	i	41	i	i	i	38
COc1ccc(OCCOc2ccc(S(=O)(=O)N3CCCC3)cc2[N+](=O)[O-])cc1	nt	i	30	i	i	nt	30
CSC1=NCCN1C(=O)Cc1ccc(Cl)cc1	i	i	i	i	i	i	nt
N#CC1=C(N)OC2=C(C(=O)CCC2)C1c1cc2c(cc1Br)OCO2 (stereo not drawn)	nt	i	i	i	i	i	nt
Cc1ccc(-c2noc(C3CCN(S(=O)(=O)c4ccc5c(c4)OCCO5)CC3)n2)o1	i	i	56	i	i	i	54	LYPLA2 ABPP=i
COc1cccc(CN(C)C(=O)c2ccc(Oc3ccccc3)cc2)c1OC	nt	i	30	i	i	i	i
O=S(=O)(c1ccccc1)N1CCNCC1	nt	i	i	i	i	i	nt
CNC(=O)CSc1nnc(C(C)C)n1C	i	i	i	i	i	i	nt
Fc1ccccc1/C=N/Nc1nn[nH]n1	i	i	i	i	i	i	nt
Nc1ccc2c(c1)C(=O)c1ccccc1-2	nt	i	i	i	i	i	nt
CCCN(CCC)C(=O)c1ccc2c(c1)S(=O)(=O)c1ccccc1C2=O	nt	i	31	i	i	i	i
Cc1ccc(S(=O)(=O)NCCC(=O)NCC(c2cccs2)N2CCOCC2)cc1 (stereo not drawn)	nt	i	i	i	i	i	nt

Screens (PubChem)
